≈ marks a conversion by molar mass, not a printed value. Like-named read-outs stand apart in the source and are kept apart here.
How the values were obtained:
CRKP [1] = assay: Resistance development assay, 20 passages; format: cell-based, K. pneumoniae; conditions: Klebsiella pneumoniae
Outline: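 Log-phase CRKP clinical isolate diluted in LB broth containing imipenem, with or without test compound, and cultured at 37°C for serial passaging.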

CRKP [2] = assay: Lethal CRKP pneumonia model, survival; format: in vivo, BALB/c mice; conditions: single dose; TINA 10 mg/kg, imipenem 8 mg/kg, or 10 + 8 mg/kg; n = 10
Outline: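 Female BALB/c mice (n = 10 per group) infected with 5 × 10^7 CFU CRKP. Thirty minutes later they were treated with PBS, test compound 10 mg/kg, imipenem 8 mg/kg, or test compound plus imipenem (10 + 8 mg/kg) as a single or double dose. Survival was followed for 7 days postinfection and cumulative survival calculated.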

CRKP [3] = assay: Time-dependent killing assay; format: cell-based, K. pneumoniae; conditions: TINA 20 μg/ml or imipenem 8 μg/ml alone, 24 hours
CRKP, CRE, and CRAB = assay: Acute pneumonia models, blood indicators, histology and inflammation; format: in vivo, BALB/c mice; conditions: TINA 10 mg/kg or imipenem 8 mg/kg, single dose

`C[C@@H](O)[C@H]1C(=O)N2C(C(=O)O)=C(SCCN=CN)C[C@H]12` [Imipenem, imipenem] was tested, and the MIC (CRKP [1]; read-out: MIC after 20 passages) was 2050 µg/mL (≈ 6.84 mM), the MIC (CRKP [1]; read-out: MIC before passaging) was 64 µg/mL (≈ 0.214 mM) and the “survival rate at dpi 7” value (CRKP [2]) was 30%. The “change in bacteria counts, monotherapy” value (CRKP [3]) was “increased by two orders of magnitude in bacteria counts” and the “effect of monotherapy on live bacteria in the lungs” value (CRKP, CRE, and CRAB) was “mere effects on eliminating live bacteria in the lungs”.
